EBNA-1 inhibitor: EBNA-1 DNA-binding inhibitors, primary screen, biochemical, fluorescence polarization; 300,000 tested, 0.34% active; inhibition, % at 14.8 µM; in the data active means inhibition above about 28%
GPR7 antagonist: GPR7 receptor antagonists, primary screen, cell-based, fluorescence, single concentration. inhibition, % at 4.4 µM. 290,000 tested, 1.1% active. AID 1861, 2009. GPR7-expressing cells, fluorescence antagonist assay. Neuropeptides B/W receptor type 1 (Homo sapiens), P48145; in the data active means inhibition above about 16%, passing the limit was not always enough;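 further: cells stimulated with the agonist NPW; 0% = agonist with vehicle and 100% = vehicle without agonist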
Target sequence (P48145 whole entry, looked up): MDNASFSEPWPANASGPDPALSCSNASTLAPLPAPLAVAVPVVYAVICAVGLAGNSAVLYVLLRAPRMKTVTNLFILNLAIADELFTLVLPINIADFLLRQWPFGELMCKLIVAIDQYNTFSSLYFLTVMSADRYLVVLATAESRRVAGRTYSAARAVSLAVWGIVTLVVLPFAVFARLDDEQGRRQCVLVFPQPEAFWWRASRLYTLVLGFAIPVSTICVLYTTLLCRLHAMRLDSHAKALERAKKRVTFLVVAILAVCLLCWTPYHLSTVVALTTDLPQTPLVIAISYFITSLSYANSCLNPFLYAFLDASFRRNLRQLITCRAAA
DNA FID counter: compounds displacing fluorescent DNA intercalator, primary screen, artefact control for HCV NS3 helicase inhibitor project, biochemical, FID fluorescence | 290,000 tested, 0.17% active | inhibition, % at 7.9 µM | DNA fluorescent intercalator displacement; in the data active means inhibition above about 37%;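 further: 0% = vehicle and 100% = reference compound; higher means more ethidium bromide displaced from hairpin DNA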
NS3 helicase inh: inhibitors of HCV NS3 helicase, primary screen, biochemical, Cy5 molecular beacon fluorescence. Hepatitis C virus NS3 helicase. NS3 helicase DNA unwinding. inhibition, % at 10.9 µM. 290,000 tested, 0.56% active. AID 1800, 2009;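 active means inhibition above the mean of all tested compounds plus 3 SD, set per campaign, cut at about 35% in these data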;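 further: 0% = DMSO wells and 100% = thioflavine S control wells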
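Assay system – hepatitis C virus NS3 helicase domain fragment enzyme · Buffer or medium – MOPS pH 6.5, MgCl2, DTT, Tween20, BSA · Reagent – Cy5/quencher beacon DNA duplex and ATP to start · Compound – single 10.9 µM dose · Timing – 1 h at 25 °C · Technique – Cy5 beacon fluorescence read at start and 1 h · Measure – % inhibition of unwinding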
ZTA counter: blocks Epstein-Barr virus ZTA, an EBNA-1 counter-screen. P03206. ZTA-DNA binding, fluorescence polarization. inhibition, % at 11 µM. 320,000 tested, 0.15% active. AID 2234; in the data active means inhibition above about 33%
Target sequence (P03206 whole entry, looked up): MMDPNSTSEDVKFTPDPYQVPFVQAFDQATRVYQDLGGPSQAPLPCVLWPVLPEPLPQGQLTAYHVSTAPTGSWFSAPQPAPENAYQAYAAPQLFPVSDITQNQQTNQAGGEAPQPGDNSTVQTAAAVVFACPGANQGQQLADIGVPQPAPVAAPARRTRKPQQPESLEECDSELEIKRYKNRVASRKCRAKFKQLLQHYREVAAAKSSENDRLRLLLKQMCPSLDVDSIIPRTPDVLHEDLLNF
GPR7 antag conf: GPR7 receptor antagonists, confirmation, cell-based, fluorescence, single concentration; shares compounds with GPR7 antagonist; GPR7-expressing cells, calcium fluorescence antagonist mode; inhibition, % at 4.4 µM; 2,400 tested, 52% active; AID 1952, 2009; in the data active means inhibition above about 24%;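 further: stimulated with the GPR7 agonist NPW; 0% = agonist plus vehicle and 100% = vehicle alone without agonist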
MCHR1 antag: MCHR1 antagonists in cells, counter-screen for GPR7 antagonist project, cell-based, fluorescence, human | shares compounds with GPR7 antagonist | MCHR1-expressing cells, fluorescence antagonist assay | inhibition, % at 4.4 µM | 2,400 tested, 62% active | AID 2148, 2009; in the data active means inhibition above about 22%;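 further: 0% = vehicle with agonist and 100% = vehicle without agonist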
Numbers without * were called inactive. This is a sample that favours compounds with a hit; in the whole collection about 2% have one here.

O=S(=O)(c1ccc(Cl)cc1)N(Cc1ccccn1)Cc1ccccn1 was read as EBNA-1 inhibitor -13, GPR7 antagonist 36*, DNA FID counter -22, NS3 helicase inh 12, ZTA counter -8, GPR7 antag conf -3 and MCHR1 antag -2.
`CCN1/C(=C/c2ccc3ccccc3[n+]2CCCS(=O)(=O)[O-])C=Cc2cc(C)ccc21` gave GPR7 antagonist 2, DNA FID counter -15 and NS3 helicase inh 5.
O=C(NCC(=O)N1CCOCC1)c1ccccc1 was read as EBNA-1 inhibitor 4, GPR7 antagonist -5, DNA FID counter -3, NS3 helicase inh 9 and ZTA counter -4.
`CCCCNC1c2ccccc2C(=O)N1Cc1ccccc1` (stereo unspecified) gave EBNA-1 inhibitor -5, GPR7 antagonist 28*, DNA FID counter -6, NS3 helicase inh -5, ZTA counter 0, GPR7 antag conf 18 and MCHR1 antag 9.
COc1ccc(/C=N/NC(=O)c2cccc(NC(=O)c3ccccc3Cl)c2)cc1OC was read as EBNA-1 inhibitor -8, GPR7 antagonist -7, DNA FID counter -27, NS3 helicase inh 9 and ZTA counter -21.
Screening CCCC(=O)Nc1c(C)n[nH]c1C returned EBNA-1 inhibitor 7, GPR7 antagonist -4, DNA FID counter 1, NS3 helicase inh -3 and ZTA counter 10.
For CSc1nnc(N2C(=O)C(O)=C(C(=O)c3ccco3)C2c2ccccc2)s1 (stereo unspecified) the results were EBNA-1 inhibitor 12, GPR7 antagonist -10, DNA FID counter -27, NS3 helicase inh 7 and ZTA counter 13.
`Cn1c(CC(=O)NNC(=O)c2ccccc2[N+](=O)[O-])nc2ccccc21` gave ZTA counter -16.
COc1ccc(OC)c(N(C(=O)c2ccco2)C(C(=O)NC2CCCC2)c2cc(OC)c(OC)c(OC)c2)c1 (stereo unspecified) was read as EBNA-1 inhibitor -9, GPR7 antagonist 32*, DNA FID counter -39, NS3 helicase inh -3, ZTA counter 13, GPR7 antag conf 23 and MCHR1 antag 8.
Screening CCCNC(=O)c1nnsc1S(=O)(=O)c1ccc(Cl)cc1 returned GPR7 antagonist 35*, DNA FID counter 6, NS3 helicase inh -16, GPR7 antag conf 79* and MCHR1 antag 102*.
`CCCCC(=O)Nc1ncc(S(=O)(=O)c2ccc([N+](=O)[O-])cc2)s1` gave EBNA-1 inhibitor -4, GPR7 antagonist 35*, DNA FID counter 6, NS3 helicase inh 4, ZTA counter 10, GPR7 antag conf 26* and MCHR1 antag 25*.
Screening Cc1ccc2oc(=O)n(CC(=O)c3ccc(F)cc3)c2c1 returned EBNA-1 inhibitor 3, GPR7 antagonist 25*, DNA FID counter -7, NS3 helicase inh 11, ZTA counter -4, GPR7 antag conf -1 and MCHR1 antag 12.
`CCOC(=O)N1CCC(c2cc(=O)n3[nH]c(C)c(-c4ccc(F)cc4)c3n2)CC1` gave EBNA-1 inhibitor -3, GPR7 antagonist 1, DNA FID counter -38, NS3 helicase inh 6 and ZTA counter 0.
For CN(C(=O)COC(=O)c1cc(S(=O)(=O)N2CCOCC2)c(Cl)cc1Cl)C1CCS(=O)(=O)C1 (stereo unspecified) the results were EBNA-1 inhibitor -7, GPR7 antagonist 26*, DNA FID counter -14, NS3 helicase inh 13, ZTA counter 1, GPR7 antag conf -7 and MCHR1 antag 9.
Screening COc1ccc(Cl)cc1N(C(=O)c1ccco1)C(C(=O)NC1CCCC1)c1ccco1 (stereo unspecified) returned EBNA-1 inhibitor -5, GPR7 antagonist 29*, DNA FID counter -47, NS3 helicase inh 8, ZTA counter -2, GPR7 antag conf 28* and MCHR1 antag 22*.
CCCCCCCN1C(Nc2ccccc2)=NC[C@@H]1CC(C)C was read as EBNA-1 inhibitor -2, GPR7 antagonist 44*, DNA FID counter 31, NS3 helicase inh -67, ZTA counter 2, GPR7 antag conf 40* and MCHR1 antag 34*.
`CC(=O)c1cccc(OCC(=O)Nc2ccccc2N2CCOCC2)c1` gave ZTA counter 5.
For CCc1ccc(OCC2c3cc(OC)c(OC)cc3CCN2C(=S)NC)cc1 (stereo unspecified) the results were EBNA-1 inhibitor 0, GPR7 antagonist 36*, DNA FID counter -8, NS3 helicase inh -34, ZTA counter -5, GPR7 antag conf 25* and MCHR1 antag 37*.
For CC[n+]1c(/C=C/c2c[nH]c3ccccc23)ccc2cc(C)ccc21 the results were GPR7 antagonist 39*, DNA FID counter -4, NS3 helicase inh -47, GPR7 antag conf 37* and MCHR1 antag 80*.
For COc1cc(N2CCCC2)c(OC)cc1/C=C1/NC(=S)NC1=O the results were EBNA-1 inhibitor -3, GPR7 antagonist 32*, DNA FID counter -11, NS3 helicase inh 13, ZTA counter -12, GPR7 antag conf 41* and MCHR1 antag 36*.
Screening CCC(CC)C1C(C#N)=C(N)SC(N)=C1C#N returned EBNA-1 inhibitor 0, GPR7 antagonist 22*, DNA FID counter 5, NS3 helicase inh 19, ZTA counter -5, GPR7 antag conf 10 and MCHR1 antag 18.
`Cc1ccc(Cl)cc1N1CCN(C(=O)c2ccc(CS(=O)Cc3ccc(Cl)cc3)o2)CC1` (stereo unspecified) gave EBNA-1 inhibitor -5, GPR7 antagonist 0, DNA FID counter -44, NS3 helicase inh -18 and ZTA counter 3.
O=C(Nc1ccc([N+](=O)[O-])cc1)Nc1ccc(Cl)cc1F was read as EBNA-1 inhibitor 8, GPR7 antagonist 9, DNA FID counter 13, NS3 helicase inh 2 and ZTA counter -8.
CC(C)(CO)NC(=O)Nc1ccc(Cl)c(Cl)c1 was read as EBNA-1 inhibitor -12, GPR7 antagonist 26*, DNA FID counter 8, NS3 helicase inh -8, ZTA counter 1, GPR7 antag conf -6 and MCHR1 antag 10.
